High-throughput results: PubChem BioAssay, Sanford-Burnham Center for Chemical Genomics
CCR6 antag: antagonists of human CCR6 receptor; P51684; CHO-K1 CCR6 PathHunter beta-arrestin, luminescence, CCL20-stimulated; inhibition, % at 20 µM; actives 0.49% (n = 340,000); AID 493098;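 active means compounds whose inhibition of the agonist-driven luminescence signal at 20 µM reaches about 50%, limit read from the data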;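 further: cells stimulated with CCL20 at 14 nM final; plate controls were DMSO with CCL20 for no effect and DMSO without agonist for full effect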
A3A deaminase: human APOBEC3A DNA deaminase inhibition. P31941. recombinant A3A, FAM/TAMRA ssDNA deamination fluorescence. inhibition, % at 20 µM. actives 0.41% (n = 330,000);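 active means at least 40% inhibition at 20 µM here, with at most 30% in a related deaminase screen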;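 further: plate controls were A3A with DMSO for no effect and wells lacking A3A enzyme for full effect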
APJ ag: agonists of human APJ apelin receptor | AID 2520 | CHO-K1 APJ PathHunter beta-arrestin, luminescence; 0% DMSO wells, 100% apelin | activation, % at 20 µM | P35414 | actives 0.11% (n = 330,000);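 active means activation more than six SD over the plate average, tested at 20 µM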;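 further: 0% = DMSO alone and 100% = apelin-13 at 10 nM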
Target sequence (P35414 whole entry, looked up): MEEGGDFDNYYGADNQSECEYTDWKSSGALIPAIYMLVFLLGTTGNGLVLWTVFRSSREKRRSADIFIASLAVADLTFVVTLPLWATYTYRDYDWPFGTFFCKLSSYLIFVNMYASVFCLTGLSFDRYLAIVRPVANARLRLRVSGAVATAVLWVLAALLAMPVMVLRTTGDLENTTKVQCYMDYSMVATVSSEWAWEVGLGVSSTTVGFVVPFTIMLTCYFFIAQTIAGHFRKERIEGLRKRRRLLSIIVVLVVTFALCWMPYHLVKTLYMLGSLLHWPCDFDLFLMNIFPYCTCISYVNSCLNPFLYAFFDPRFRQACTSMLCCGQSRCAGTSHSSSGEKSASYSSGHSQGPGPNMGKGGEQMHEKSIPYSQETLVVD
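system = engineered CHO-K1 APJ arrestin reporter cells | input = 1000 cells per well | timing = overnight seeding, 90 min compound at 25 °C, 1 h detection | measured by = enzyme-fragment complementation luminescence | read-out = beta-arrestin recruitment to APJ as agonist activity, luminescent signal | control set = negative DMSO alone, positive Apelin-13 at 10 nM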
CXCR6 inh: CXCR6 (human) receptor inhibition; O00574; CHO-K1 PathHunter CXCR6 beta-arrestin, luminescence; inhibition, % at 20 µM; actives 0.36% (n = 360,000); AID 602244; in the data active means inhibition above about 34%, passing the limit was not always enough;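 further: antagonist mode with CXCL16 agonist at 10 nM final; 0% = 10 nM CXCL16 with DMSO and 100% = unstimulated wells without agonist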
Target sequence (O00574 whole entry, looked up): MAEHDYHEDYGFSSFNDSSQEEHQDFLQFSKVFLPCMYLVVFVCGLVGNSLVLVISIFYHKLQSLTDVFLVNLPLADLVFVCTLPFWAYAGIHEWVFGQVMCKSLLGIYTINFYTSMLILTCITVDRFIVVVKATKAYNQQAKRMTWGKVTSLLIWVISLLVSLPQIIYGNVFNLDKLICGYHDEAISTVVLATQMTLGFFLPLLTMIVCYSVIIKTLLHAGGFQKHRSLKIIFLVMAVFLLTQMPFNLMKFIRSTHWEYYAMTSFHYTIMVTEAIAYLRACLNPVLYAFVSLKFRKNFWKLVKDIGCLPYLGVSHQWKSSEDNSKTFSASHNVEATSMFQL
APOBEC3G inh: blocks human APOBEC3G single-stranded DNA deamination; Q9HC16; inhibition, % at 20 µM; actives 0.28% (n = 330,000); recombinant A3G, ssDNA deamination FAM/TAMRA fluorescence;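 active means inhibition of at least 40% at 20 µM, with no more than 30% in the related APOBEC3A deaminase screen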;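 further: plate controls were DMSO wells with A3G for no effect and wells lacking A3G enzyme for full effect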
APJ antag: antagonists of human APJ apelin receptor; CHO-K1 APJ beta-arrestin complementation, luminescence; actives 0.32% (n = 330,000); P35414; inhibition, % at 20 µM;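 active means inhibition above about 40% at 20 µM, limit read from the data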;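 further: cells challenged with 10 nM apelin-13 agonist together with compound; plate controls were apelin-13 plus DMSO wells for no effect and DMSO wells lacking apelin-13 for full effect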
APJ ag confirm: confirmation of human APJ apelin receptor agonists; shares compounds with APJ ag; CHO-K1 APJ PathHunter beta-arrestin, luminescence; activation, % at 20 µM; actives 10% (n = 310); AID 2764;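 active means activation above 40%, taking the highest of four retests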;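 further: plate controls were DMSO wells for no effect and apelin-13 at 10 nM for full effect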
Active calls of the source: *; nt = not tested or not shown. The list is not random: actives were taken first. Their share in the collection is about 1.4%.

SMILES | CCR6 antag | A3A deaminase | APJ ag | CXCR6 inh | APOBEC3G inh | APJ antag | APJ ag confirm
C#CCOCCOCCOCCNc1nc(N2CCN(C(=O)CCCCCCCCCCNC(=O)[C@H]([C@@H](C)CC)n3cc(CCCCN=C(N)N)nn3)CC2)nc(N2CCN(C(=O)CCCCCCCCCCNC(=O)[C@H](CCCCN)n3cc(C)nn3)CC2)n1 | -12.6 | -2.8 | 82.6* | nt | 3.7 | 40.2* | 26.3
C=CCSc1nc(O)c(CC)c(=O)n1C(C)CC (stereo unspecified) | -17.4 | 0.3 | 76.3* | -1.4 | -3.7 | 2.2 | 49.1*
Cc1nn(Cc2ccccc2)c(Cl)c1/C=C1\NC(=S)NC1=O | 18.8 | -3.3 | -2.8 | -2.1 | -6.1 | 9.3 | nt
CCOc1ccc2[nH]c(=O)c(CN(Cc3ccco3)C(CC)c3nnnn3Cc3ccccc3)cc2c1 (stereo unspecified) | 13.2 | -10.2 | 75.8* | 6.7 | -1.6 | -0.2 | 9.0
CN(C)CCCN(C(=O)c1cc2cc([N+](=O)[O-])ccc2s1)c1nc2cc3c(cc2s1)OCCO3 | 25.9 | 3.2 | 42.6* | 6.4 | -1.1 | -3.6 | 20.9
CC1=NNC(=O)/C1=C\c1cn(-c2ccccc2)nc1-c1cccs1 | 45.6 | 1.3 | 25.5* | 0.6 | -2.1 | -7.1 | 6.8
Cc1ccc(S(=O)(=O)N(CC(=O)N2CCOCC2)c2ccc(C(C)C)cc2)cc1 | 11.3 | -0.3 | -1.4 | -5.3 | -3.7 | 13.5 | nt
COC(=O)c1cc(=O)nc2sc(-c3cccs3)nn12 | -4.0 | 1.7 | -3.2 | -0.1 | -10.7 | 21.3 | nt
COc1ccc(CCN(C)C(=O)c2ccc(S(=O)(=O)Nc3ccccc3F)cc2)cc1OC | -4.0 | -1.3 | 3.2 | 4.0 | -9.8 | 9.6 | nt
CCN(C(=O)COC(=O)c1ccc(Br)o1)C1CCCCC1 | 9.6 | -0.6 | -2.3 | -7.5 | -3.4 | 3.5 | nt
COc1ccc2[nH]c3c(=O)n(/N=C/[C@H]4C(C)C=C(C)CC4C)c(=O)[nH]c3c2c1 (stereo partly specified) | -2.0 | -3.9 | 23.9* | -11.5 | -3.6 | -29.7 | 27.6
CCCCCCc1cc2cc(-c3nnc(-c4cc(OC)c(OC)c(OC)c4)o3)c(=O)oc2cc1O | -87.7 | -159.2 | 16.5* | nt | -321.0 | -86.9 | 53.9*
COc1ccccc1C(CNC(=O)c1ccc(S(=O)(=O)N2CCCCC2)cc1)N(C)C (stereo unspecified) | 6.3 | -3.6 | -1.6 | -6.0 | -5.9 | 3.8 | nt
CC(C)Nc1ccc(Nc2ccnc3cc4ccccc4cc23)cc1 | 22.8 | 7.4 | 23.9* | 11.8 | 3.7 | 10.0 | 34.1
O=C(CSc1n[nH]c(=O)n1C1CC1)Nc1ccccc1 | -9.2 | -1.2 | 2.3 | -3.5 | -5.0 | 6.1 | nt
N=c1c(C(=O)NC2CCCCC2)cc2c(=O)n3ccccc3nc2n1CCc1ccccc1 | 18.6 | -7.4 | 19.7* | 2.1 | -21.6 | -7.7 | -2.2
Cc1cc(C)nc(/N=C(\N)Nc2ccc(OCCC(C)C)cc2)n1 | -1.2 | 5.6 | 16.1* | -3.4 | 2.2 | -3.5 | 7.0
COc1ccccc1-c1cc(C(=O)N/N=C/c2ccoc2)c2ccccc2n1 | -2.9 | -3.8 | 0.2 | -4.5 | -5.8 | 8.4 | nt
C#CCOCCOCCOCCNc1nc(N2CCN(C(=O)CCCCCCCCCCNC(=O)[C@H]([C@@H](C)CC)n3cc(CCCCCN)nn3)CC2)nc(N2CCN(C(=O)CCCCCCCCCCNC(=O)[C@H]([C@@H](C)CC)n3cc(CCCCN=C(N)N)nn3)CC2)n1 | nt | 2.8 | 51.0* | 10.3 | -1.2 | 13.8 | 30.6
CC1(C)Cc2c(sc3[nH]c(=O)n(CC(=O)NCC4CCCO4)c(=O)c23)CO1 (stereo unspecified) | 5.3 | 0.3 | 3.7 | 4.9 | 10.6 | -35.4 | nt
Brc1ccc(NCc2cccc3ccccc23)nc1 | 14.8 | -0.1 | -4.6 | -3.2 | -0.4 | -11.5 | nt
Oc1ccccc1CNc1ccc(Br)cn1 | -4.5 | 4.8 | 18.2* | -7.9 | 4.7 | 5.0 | 25.7
O=C(OCC1OC(n2ccc(=O)[nH]c2=O)C2OC12)c1ccccc1 (stereo unspecified) | -1.9 | nt | nt | -7.4 | nt | nt | nt
CC1=C(C)C(=O)C(N2CCOCC2)=CC1=O | -2.9 | nt | nt | -0.3 | nt | nt | nt
Cc1[nH]n(-c2ccccc2)c(=O)c1C=NCc1ccco1 | nt | 1.6 | -0.4 | nt | 14.3 | -2.2 | nt
SMILES | CCR6 antag | A3A deaminase | APJ ag | CXCR6 inh | APOBEC3G inh | APJ antag | APJ ag confirm
COc1ccccc1OCC(=O)NNC(=O)c1ccc2c(=O)n3c(nc2c1)CCC3 | -1.5 | 3.4 | -1.9 | 0.0 | 0.3 | 2.1 | nt
CCCCNc1c(-c2cccc(-c3ccc(OC)cc3)c2)nc2ccc(C)cn12 | -3.2 | -1.7 | 52.3* | -11.0 | -8.0 | -26.3 | 14.6
O=C(CSc1n[nH]c(=O)n1C1CC1)Nc1cc(Cl)ccc1Oc1ccccc1 | -5.2 | -3.2 | 12.5* | -11.1 | -5.8 | -16.1 | 20.3
COc1ccc(C(=O)O/N=C(\N)Cc2ccc(Cl)cc2)cc1OC | -6.8 | 1.8 | 12.3* | -2.4 | -3.4 | -57.4 | 23.8
O=[N+]([O-])c1ccc2nc(-c3ccc(Cl)cc3)[nH]c2c1 | -23.5 | -5.0 | 13.5* | -5.8 | 3.0 | -15.4 | 30.9
Oc1ccccc1C=NC(c1ccccc1)C(O)c1ccccc1 (stereo unspecified) | -6.0 | -2.7 | 1.6 | 6.2 | -4.7 | 16.6 | nt
Cn1c(-c2ccco2)n[nH]c1=S | -20.1 | 1.6 | -3.1 | 6.8 | 17.8 | 7.9 | nt
CCOC(=O)c1ccc(NC(=O)c2cccc(S(=O)(=O)N3CCOCC3)c2)cc1 | 1.0 | -19.0 | 13.7* | -25.9 | -6.6 | -20.1 | 17.3
CCOC(=O)c1ccc(N2N=C(C)/C(=C/C=C/c3ccco3)C2=O)cc1 | -12.9 | 3.6 | -5.9 | 14.3 | -2.0 | 22.8 | nt
Cc1cc(C(=O)O/N=C(\N)c2ccncc2)ccc1[N+](=O)[O-] | 4.2 | 1.0 | 15.7 | -15.3 | -4.3 | -39.2 | nt
CCn1c(NCc2c[nH]c3ccccc23)nc2ccccc21 | -1.0 | -0.8 | 14.9 | -9.7 | 1.9 | -10.4 | nt
Cc1cc(C)c(C(=O)COC(=O)C2CCN(c3ccc(C(F)(F)F)cn3)CC2)c(C)c1 | 11.8 | -3.6 | -4.5 | 2.0 | 5.7 | 5.5 | nt
Clc1cccc(Cl)c1CSc1nnc(-c2ccncc2)s1 | -17.0 | 3.3 | 69.5* | -8.5 | 9.3 | -18.1 | 27.2
N/C(=N\OC(=O)c1cc(Br)ccc1Cl)c1cccnc1 | -15.9 | 1.5 | 11.0* | -18.3 | -2.5 | -104.6 | 28.3
COC(=O)C1=C(CN2CCc3ccccc32)NC(=O)NC1c1cc(C)ccc1C (stereo unspecified) | -6.9 | -3.5 | 39.4* | 8.7 | -8.6 | -17.2 | 11.1
CCc1ccccc1NS(=O)(=O)Cc1ccccc1 | 3.0 | -3.6 | -0.3 | 8.2 | -2.4 | -14.2 | nt
COc1ccc(OC)c(C(O)c2ncc(-c3ccc(C(F)(F)F)cc3)[nH]2)c1 (stereo unspecified) | nt | nt | nt | -9.5 | nt | nt | nt
O=C(c1cc([N+](=O)[O-])ccc1N1CCOCC1)N1CCCCC1 | -1.9 | -0.6 | -3.7 | 6.7 | -4.7 | 11.5 | nt
COc1ccc(-c2nc(-c3ccc(NC(=O)c4ccc(Br)o4)cc3)no2)cc1OC | 3.1 | 6.6 | 47.2* | -3.9 | -2.2 | -12.9 | 11.2
CCCCCCc1cc2cc(-c3nnc(-c4ccccc4O)o3)c(=O)oc2cc1O | -58.5 | -159.5 | 24.5* | -41.3 | -367.5 | -75.1 | 51.9*
